Values joined by “and” are separate entries in the source; they are usually repeats but may differ in a detail not shown here. Equal entries are not always repeated. Where two headings read alike, the source gives them in different places.
Experiments:
[1] = molecular target: T1, 5-HT1A receptor (Homo sapiens, UniProt P08908); experiment: Radioligand binding, [3H]8-hydroxy-2-
T1 sequence (P08908 1-422): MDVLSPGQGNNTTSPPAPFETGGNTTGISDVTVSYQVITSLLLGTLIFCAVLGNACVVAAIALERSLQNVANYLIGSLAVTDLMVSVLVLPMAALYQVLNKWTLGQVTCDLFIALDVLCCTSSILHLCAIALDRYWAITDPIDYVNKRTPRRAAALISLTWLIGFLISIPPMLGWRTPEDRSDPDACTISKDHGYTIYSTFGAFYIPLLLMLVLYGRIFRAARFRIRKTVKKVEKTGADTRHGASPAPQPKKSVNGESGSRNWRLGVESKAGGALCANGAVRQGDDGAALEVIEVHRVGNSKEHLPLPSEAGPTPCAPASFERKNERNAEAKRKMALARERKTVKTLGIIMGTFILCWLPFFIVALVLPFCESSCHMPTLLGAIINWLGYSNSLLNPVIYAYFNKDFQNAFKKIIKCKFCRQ

[2] = molecular target: dopamine D2 receptors (Homo sapiens, UniProt P14416); experiment: Radioligand binding, [3H]spiperone displacement
Chain of dopamine D2 receptors (P14416 whole entry): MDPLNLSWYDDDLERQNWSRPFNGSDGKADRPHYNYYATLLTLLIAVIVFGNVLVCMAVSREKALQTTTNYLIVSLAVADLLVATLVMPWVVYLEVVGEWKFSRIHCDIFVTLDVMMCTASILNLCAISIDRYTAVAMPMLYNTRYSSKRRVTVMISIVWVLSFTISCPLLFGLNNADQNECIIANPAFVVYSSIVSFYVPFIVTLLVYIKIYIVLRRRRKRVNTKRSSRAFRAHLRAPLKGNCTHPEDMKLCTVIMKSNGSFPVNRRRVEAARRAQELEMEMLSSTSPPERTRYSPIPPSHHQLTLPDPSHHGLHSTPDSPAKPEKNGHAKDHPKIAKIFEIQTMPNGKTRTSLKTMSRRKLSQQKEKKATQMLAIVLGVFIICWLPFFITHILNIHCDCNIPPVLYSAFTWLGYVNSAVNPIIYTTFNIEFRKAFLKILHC

[3] = molecular target: mouse TAAR1 (Mus musculus, UniProt Q923Y8); experiment: Radioligand binding, [3H]RO5166017 displacement
Chain of mouse TAAR1 (Q923Y8 whole entry): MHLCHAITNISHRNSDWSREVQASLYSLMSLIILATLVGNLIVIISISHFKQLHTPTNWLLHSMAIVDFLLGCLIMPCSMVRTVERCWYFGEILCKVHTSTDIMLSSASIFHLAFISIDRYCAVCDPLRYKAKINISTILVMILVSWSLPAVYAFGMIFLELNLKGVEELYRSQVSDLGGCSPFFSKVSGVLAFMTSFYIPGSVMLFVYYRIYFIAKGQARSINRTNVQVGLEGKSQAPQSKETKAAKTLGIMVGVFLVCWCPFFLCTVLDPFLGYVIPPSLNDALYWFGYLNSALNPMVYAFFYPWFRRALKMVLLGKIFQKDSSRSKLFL

[4] = molecular target: human 5-HT transporter (SERT) (Homo sapiens, UniProt P31645); experiment: [3H]5-HT uptake inhibition in HEK 293 cells overexpressing human SERT; assay type: cell-based
Chain of human 5-HT transporter (SERT) (P31645 whole entry): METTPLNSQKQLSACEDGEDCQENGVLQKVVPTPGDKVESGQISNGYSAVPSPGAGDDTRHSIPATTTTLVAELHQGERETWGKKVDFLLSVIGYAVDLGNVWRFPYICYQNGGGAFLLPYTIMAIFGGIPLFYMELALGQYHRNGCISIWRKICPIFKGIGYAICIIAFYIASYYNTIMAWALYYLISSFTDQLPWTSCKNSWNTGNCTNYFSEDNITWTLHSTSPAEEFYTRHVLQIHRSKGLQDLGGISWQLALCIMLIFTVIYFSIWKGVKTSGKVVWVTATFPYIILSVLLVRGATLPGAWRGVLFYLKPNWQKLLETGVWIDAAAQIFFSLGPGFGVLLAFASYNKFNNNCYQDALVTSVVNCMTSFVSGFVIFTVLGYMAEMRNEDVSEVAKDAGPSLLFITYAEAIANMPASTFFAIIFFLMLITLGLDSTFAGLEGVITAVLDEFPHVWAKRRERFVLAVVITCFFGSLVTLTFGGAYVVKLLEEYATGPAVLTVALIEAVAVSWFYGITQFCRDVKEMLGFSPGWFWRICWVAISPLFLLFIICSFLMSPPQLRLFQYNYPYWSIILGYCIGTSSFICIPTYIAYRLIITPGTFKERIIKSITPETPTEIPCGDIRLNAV

[5] = molecular target: T2, α2 adrenergic receptor (α2A) (Homo sapiens, UniProt P08913); experiment: Radioligand binding, [3H]rauwolscine displacement
T2 sequence (P08913 1-465): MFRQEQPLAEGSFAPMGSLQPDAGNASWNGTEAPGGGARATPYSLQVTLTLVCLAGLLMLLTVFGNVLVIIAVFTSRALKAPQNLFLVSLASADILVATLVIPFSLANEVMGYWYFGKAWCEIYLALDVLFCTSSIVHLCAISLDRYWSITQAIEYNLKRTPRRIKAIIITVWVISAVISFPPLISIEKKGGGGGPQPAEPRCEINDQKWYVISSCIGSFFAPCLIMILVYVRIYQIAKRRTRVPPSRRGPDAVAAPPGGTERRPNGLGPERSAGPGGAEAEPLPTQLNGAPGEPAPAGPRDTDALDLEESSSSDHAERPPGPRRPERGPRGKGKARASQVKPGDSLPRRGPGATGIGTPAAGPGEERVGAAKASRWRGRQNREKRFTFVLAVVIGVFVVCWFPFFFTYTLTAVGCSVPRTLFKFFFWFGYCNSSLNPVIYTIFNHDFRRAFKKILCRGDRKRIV

[6] = molecular target: 5-HT2A receptor (Homo sapiens, UniProt P28223); experiment: Radioligand binding, [3H]ketanserin displacement
Chain of 5-HT2A receptor (P28223 whole entry): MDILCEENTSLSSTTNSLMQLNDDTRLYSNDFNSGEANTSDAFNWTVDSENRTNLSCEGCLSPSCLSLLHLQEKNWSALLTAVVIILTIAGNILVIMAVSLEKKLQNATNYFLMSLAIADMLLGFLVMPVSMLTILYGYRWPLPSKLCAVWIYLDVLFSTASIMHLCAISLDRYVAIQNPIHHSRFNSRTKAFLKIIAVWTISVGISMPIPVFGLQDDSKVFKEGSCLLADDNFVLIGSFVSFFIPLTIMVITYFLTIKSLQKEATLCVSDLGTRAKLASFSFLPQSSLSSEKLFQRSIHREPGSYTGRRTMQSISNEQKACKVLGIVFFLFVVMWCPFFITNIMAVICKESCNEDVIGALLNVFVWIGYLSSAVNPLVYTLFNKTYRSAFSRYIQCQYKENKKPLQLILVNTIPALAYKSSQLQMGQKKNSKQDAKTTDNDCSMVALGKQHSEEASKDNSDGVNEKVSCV

[7] = molecular target: T3, human TAAR1 (Homo sapiens, UniProt Q96RJ0); experiment: Human TAAR1 activation, cAMP assay in HEK 293 cells; assay type: cell-based
T3 sequence (Q96RJ0 1-339): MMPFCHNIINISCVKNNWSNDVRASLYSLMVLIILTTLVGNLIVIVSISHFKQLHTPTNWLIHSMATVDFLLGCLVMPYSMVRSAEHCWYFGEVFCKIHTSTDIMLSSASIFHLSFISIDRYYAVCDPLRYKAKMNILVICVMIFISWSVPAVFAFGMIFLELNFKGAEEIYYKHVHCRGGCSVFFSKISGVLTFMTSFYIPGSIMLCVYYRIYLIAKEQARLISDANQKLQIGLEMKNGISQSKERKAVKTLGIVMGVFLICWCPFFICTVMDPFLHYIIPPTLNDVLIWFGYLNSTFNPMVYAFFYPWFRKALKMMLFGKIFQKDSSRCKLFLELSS
Method in brief: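 Recombinant HEK 293 cells expressing human TAAR1 were pelleted, resuspended, seeded at 80,000/well and incubated 20 h at 37 °C. After a PBS wash, the cells were preincubated 60 min at 37 °C in KRB with 1 mM IBMX. Test compound (300 pM–30 μM, duplicate), β-phenylethylamine (maximal response) or basal control was added for 40 min at 37 °C. Cells were lysed 120 min at RT with Ru-cAMP Alexa700 anti-cAMP antibody mix, and fluorescence was read against a per-plate cAMP standard curve (0.13 nM–10 μM).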

[8] = molecular target: T4, 5-HT2C receptor (Homo sapiens, UniProt P28335); experiment: biochemical; assay type: binding
T4 sequence (P28335 33-458): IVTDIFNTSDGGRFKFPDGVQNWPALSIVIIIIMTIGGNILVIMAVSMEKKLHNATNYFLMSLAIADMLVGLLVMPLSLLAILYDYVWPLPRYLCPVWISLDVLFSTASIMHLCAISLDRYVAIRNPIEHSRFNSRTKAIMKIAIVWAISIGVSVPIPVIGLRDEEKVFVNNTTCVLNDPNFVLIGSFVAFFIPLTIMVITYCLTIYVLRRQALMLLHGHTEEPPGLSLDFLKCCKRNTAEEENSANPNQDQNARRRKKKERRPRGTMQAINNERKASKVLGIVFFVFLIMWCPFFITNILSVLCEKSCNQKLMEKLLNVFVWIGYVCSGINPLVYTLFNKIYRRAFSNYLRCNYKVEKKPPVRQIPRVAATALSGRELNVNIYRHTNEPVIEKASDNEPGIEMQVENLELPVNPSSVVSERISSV

[9] = molecular target: SERT (Homo sapiens, UniProt P31645); experiment: Radioligand binding, [3H]citalopram displacement
Chain of SERT (P31645 whole entry): as the sequence (P31645 whole entry) above

[10] = molecular target: T5, NET (Homo sapiens, UniProt P23975); experiment: Radioligand binding, N-methyl-[3H]nisoxetine displacement
T5 sequence (P23975 whole entry): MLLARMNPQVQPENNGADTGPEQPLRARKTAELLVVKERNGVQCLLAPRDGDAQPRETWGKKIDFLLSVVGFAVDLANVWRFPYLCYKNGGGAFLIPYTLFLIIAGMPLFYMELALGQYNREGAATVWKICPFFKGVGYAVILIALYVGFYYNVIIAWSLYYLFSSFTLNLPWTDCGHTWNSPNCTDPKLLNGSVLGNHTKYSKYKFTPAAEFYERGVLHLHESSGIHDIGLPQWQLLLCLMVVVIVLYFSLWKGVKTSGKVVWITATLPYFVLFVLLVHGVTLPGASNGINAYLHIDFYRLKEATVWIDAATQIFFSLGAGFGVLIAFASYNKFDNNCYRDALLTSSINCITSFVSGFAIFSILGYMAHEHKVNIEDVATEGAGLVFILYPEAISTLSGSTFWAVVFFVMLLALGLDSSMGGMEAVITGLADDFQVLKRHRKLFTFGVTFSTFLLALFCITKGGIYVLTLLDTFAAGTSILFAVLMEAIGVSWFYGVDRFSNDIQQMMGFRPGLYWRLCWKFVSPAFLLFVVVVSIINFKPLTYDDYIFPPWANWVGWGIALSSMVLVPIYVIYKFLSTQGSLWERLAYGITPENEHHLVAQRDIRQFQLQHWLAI

[11] = molecular target: T6, DAT (Homo sapiens, UniProt Q01959); experiment: Radioligand binding, [3H]WIN35,428 displacement
T6 sequence (Q01959 whole entry): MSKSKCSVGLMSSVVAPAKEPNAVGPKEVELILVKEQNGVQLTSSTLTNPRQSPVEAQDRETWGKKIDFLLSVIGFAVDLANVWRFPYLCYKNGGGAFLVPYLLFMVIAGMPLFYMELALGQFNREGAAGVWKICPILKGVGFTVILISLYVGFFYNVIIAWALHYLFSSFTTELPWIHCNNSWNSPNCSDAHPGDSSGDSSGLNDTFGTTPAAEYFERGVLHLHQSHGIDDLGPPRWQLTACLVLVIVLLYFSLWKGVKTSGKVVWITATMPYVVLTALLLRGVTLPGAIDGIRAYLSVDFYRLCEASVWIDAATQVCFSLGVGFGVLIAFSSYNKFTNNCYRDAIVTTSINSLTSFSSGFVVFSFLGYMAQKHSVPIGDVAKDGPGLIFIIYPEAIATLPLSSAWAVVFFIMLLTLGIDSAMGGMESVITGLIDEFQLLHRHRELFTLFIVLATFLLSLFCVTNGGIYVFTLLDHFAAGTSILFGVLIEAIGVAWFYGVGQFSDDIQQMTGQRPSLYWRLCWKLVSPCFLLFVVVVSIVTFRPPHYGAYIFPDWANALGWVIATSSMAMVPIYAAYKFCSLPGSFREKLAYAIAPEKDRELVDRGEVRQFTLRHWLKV

[12] = molecular target: T7, α1 adrenergic receptor (α1A) (Homo sapiens, UniProt P35348); experiment: Radioligand binding, [3H]prazosin displacement
T7 sequence (P35348 1-466): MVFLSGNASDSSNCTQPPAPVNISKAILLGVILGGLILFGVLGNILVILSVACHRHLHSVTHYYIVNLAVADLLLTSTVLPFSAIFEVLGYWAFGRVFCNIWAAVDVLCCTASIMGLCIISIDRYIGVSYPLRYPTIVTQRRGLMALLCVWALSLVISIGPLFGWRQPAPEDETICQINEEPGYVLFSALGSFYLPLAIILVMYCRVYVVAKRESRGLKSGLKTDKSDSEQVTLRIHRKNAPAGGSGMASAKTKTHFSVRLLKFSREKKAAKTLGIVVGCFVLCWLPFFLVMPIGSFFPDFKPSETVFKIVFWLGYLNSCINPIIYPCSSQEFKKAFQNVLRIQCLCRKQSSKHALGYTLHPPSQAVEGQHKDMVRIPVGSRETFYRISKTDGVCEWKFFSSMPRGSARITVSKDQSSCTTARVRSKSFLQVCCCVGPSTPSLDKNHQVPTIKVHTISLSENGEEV

[13] = molecular target: rat TAAR1 (Rattus norvegicus, UniProt Q923Y9); experiment: Radioligand binding, [3H]RO5166017 displacement
Chain of rat TAAR1 (Q923Y9 whole entry): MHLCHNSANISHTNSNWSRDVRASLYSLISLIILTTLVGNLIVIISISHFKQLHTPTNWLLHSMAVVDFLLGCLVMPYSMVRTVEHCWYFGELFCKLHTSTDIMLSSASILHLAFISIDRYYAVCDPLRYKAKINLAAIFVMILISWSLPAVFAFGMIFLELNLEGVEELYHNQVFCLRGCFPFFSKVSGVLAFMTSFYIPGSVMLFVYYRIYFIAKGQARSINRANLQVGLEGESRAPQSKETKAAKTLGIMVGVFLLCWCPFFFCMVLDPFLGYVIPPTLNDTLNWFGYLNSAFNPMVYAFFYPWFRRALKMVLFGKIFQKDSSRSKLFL

[14] = molecular target: T6, DAT; experiment: [3H]dopamine uptake inhibition in HEK 293 cells overexpressing human DAT; assay type: cell-based; conditions: for DAT/SERT ratio: 1/DAT IC50 : 1/SERT IC50, mean and 95% confidence interval
[15] = molecular target: T5, NET; experiment: [3H]norepinephrine uptake inhibition in HEK 293 cells overexpressing human NET; assay type: cell-based
[16] = molecular target: human 5-HT2B receptor (Homo sapiens, UniProt P41595); experiment: 5-HT2B receptor activation, FLIPR calcium assay in HEK 293 cells; assay type: cell-based
Chain of human 5-HT2B receptor (P41595 whole entry): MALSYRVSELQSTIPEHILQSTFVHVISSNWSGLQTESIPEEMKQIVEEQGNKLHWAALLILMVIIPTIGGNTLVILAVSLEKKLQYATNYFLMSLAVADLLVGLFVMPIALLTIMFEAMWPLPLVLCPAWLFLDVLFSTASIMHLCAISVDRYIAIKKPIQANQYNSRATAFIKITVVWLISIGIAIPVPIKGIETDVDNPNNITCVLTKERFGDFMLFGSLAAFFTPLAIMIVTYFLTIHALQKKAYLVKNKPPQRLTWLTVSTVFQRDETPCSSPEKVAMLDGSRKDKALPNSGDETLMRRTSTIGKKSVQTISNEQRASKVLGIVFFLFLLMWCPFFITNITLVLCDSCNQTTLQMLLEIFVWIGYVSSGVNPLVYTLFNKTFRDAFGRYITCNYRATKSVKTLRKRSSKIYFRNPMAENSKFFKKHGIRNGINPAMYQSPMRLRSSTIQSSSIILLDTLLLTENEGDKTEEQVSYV

[17] = healthy human subjects, oral MDMA; ref Schmid et al., 2016; cited from earlier work
[18] = ref Lopez-Arnau et al., 2013, cited from earlier work
[19] = after subcutaneous injection of methylone; ref Stefkova et al., 2017; cited from earlier work
[20] = rat plasma, subcutaneous methylone; ref Elmore et al., 2017; cited from earlier work

Row | SMILES | DAT/SERT ratio [14] | Ki [1] | Ki [2] | Ki [3] | IC50 [4] | IC50 [15] | Ki [5] | Ki [6] | Ki [9] | Ki [10] | Ki [11] | Ki [12] | Ki [13] | IC50 [14] | also measured
1 | COc1cc(CC(C)N)ccc1O (stereo not shown) [HMA, 4-hydroxy-3-methyoxyamphetamine] | 270 (96–830) |  |  |  |  |  |  |  |  |  |  |  |  |  | Ki ([1]; read-out: 5-HT1A Ki, mean±SD, n=3): > 18 µM; Ki ([2]; read-out: D2 Ki, mean±SD, n=3): > 13 µM; Ki ([3]; read-out: TAAR1mouse Ki, mean±SD, n=3): 0.05 ± 0.02 µM; IC50 ([4]; read-out: SERT IC50, 5-HT uptake inhibition, mean and 95% confidence interval): 35 µM; Ki ([5]; read-out: α2A Ki, mean±SD, n=3): > 4.7 µM; Ki ([6]; read-out: 5-HT2A Ki, mean±SD, n=3): > 12 µM; EC50 ([7]; read-out: human TAAR1 activation EC50): 10.4 µM and 10 µM; human TAAR1 activation efficacy ([7]; β-phenylethylamine as maximal response): 51 ± 12%; Ki ([8]; read-out: 5-HT2c Ki, mean±SD, n=3): > 5.1 µM; Ki ([9]; read-out: SERT Ki, mean±SD, n=3): > 7.4 µM; Ki ([10]; read-out: NET Ki, mean±SD, n=3): > 8.8 µM; Ki ([11]; read-out: DAT Ki, mean±SD, n=3): > 8.5 µM; Ki ([12]; read-out: α1A Ki, mean±SD, n=3): > 9.5 µM; Ki ([13]; read-out: TAAR1rat Ki, mean±SD, n=3): 0.15 ± 0.02 µM; maximum dopamine transporter inhibition ([14]; partial inhibition of dopamine uptake): 66%
2 | CC(N)Cc1ccc2c(c1)OCO2 (stereo not shown) [MDA, 3,4-methylenedioxyamphetamine, reference compound] |  | 9 ± 0.8 µM | > 13 µM | 0.18 ± 0.03 µM | 4.3 µM | 0.38 µM | 2.6 ± 0.1 µM | 3.2 ± 0.8 µM | > 7.4 µM | > 8.8 µM | > 8.5 µM | 8.8 ± 0.6 µM | 0.22 ± 0.03 µM | 17 µM | EC50 [16]: 0.2 ± 0.01 µM; 5-HT2B receptor activation efficacy ([16]; relative to 5-HT activity defined as 100%): 51 ± 7%; Cmax as % of the Cmax of MDMA [17]: 4–8%
3 | CNC(C)C(=O)c1ccc2c(c1)OCO2 (stereo not shown) [Methylone, 3,4-methylenedioxymethcathinone, reference compound] | 2.7 (1.9–3.8) | > 17 µM | > 13 µM | > 4.7 µM | 18 µM | 0.56 µM | > 5 µM | > 12 µM | > 7.5 µM | > 8.7 µM | 2.3 ± 0.1 µM | > 9.5 µM | > 5 µM | 6.6 µM | Tmax ([18]; 15 mg/kg oral dose): 30 min; Tmax ([18]; 30 mg/kg oral dose): 60 min; brain vs. serum concentration, times higher [19]: approximately five; time of maximum brain and serum concentrations [19]: 30 min; time at which Cmax was reached [20]: 15 min; Ki [8]: > 14 µM

— article PMC8269116 (Journal of psychopharmacology (Oxford, England), 2019)
